{"data": "Measurements from different studies", "target": "Mitogen-activated protein kinase kinase kinase 14 (MAP3K14, Homo sapiens, UniProt Q99558)", "note": "Lines come from different studies, so protocols differ."}
{"SMILES": "CC(C)(C)c1nc(-c2cccc(NS(=O)(=O)c3c(F)cccc3F)c2F)c(-c2ccnc(N)n2)s1", "observed": "enzyme activity", "mode": "inhibitor", "technique": "radiometric", "tested at": "1 µM", "endpoint": "remaining activity", "result": "100%"}
{"SMILES": "C[C@@H](c1cccc(C#N)c1)n1cc(Cl)cc(C(N)=O)c1=N", "observed": "cell-free assay", "technique": "competition with immobilised ligand", "tested at": "1 µM", "endpoint": "remaining binding", "result": "93%"}
{"SMILES": "N#CCCc1ccc2c(c1)-c1[nH]c3ccc([N+](=O)[O-])cc3c1CC(=O)N2", "observed": "cell-free assay", "tested at": "0.5 µM", "endpoint": "remaining signal", "result": "161%"}
{"SMILES": "Nc1ncnc2occ(-c3ccc(NC(=O)Nc4cc(C(F)(F)F)ccc4F)cc3)c12", "observed": "cell-free assay", "mode": "inhibitor", "tested at": "20 µM", "endpoint": "remaining signal", "result": "93%"}
{"SMILES": "CC(C)(C)c1nc2c(s1)c1nc(N)ncc1c1ccc(NS(=O)(=O)c3c(F)cccc3F)c(F)c12", "observed": "enzyme activity", "mode": "inhibitor", "technique": "radiometric", "tested at": "1 µM", "endpoint": "remaining activity", "result": "104%"}
{"SMILES": "CCCOc1ccc([C@H]2[C@H](C(=O)O)[C@@H](c3ccc4c(c3)OCO4)CN2CC(=O)Nc2c(CC)cccc2CC)cc1", "observed": "cell-free assay", "technique": "competition with immobilised ligand", "tested at": "1 µM", "endpoint": "remaining binding", "result": "85%"}
{"SMILES": "C[C@@H]1CCN(c2nccc(-c3cnn4ncccc34)n2)C1", "observed": "binding", "technique": "competition with immobilised ligand", "tested at": "1 µM", "endpoint": "remaining binding", "result": "72%"}
{"SMILES": "CC(C)(O)[C@H]1CC[C@H](Nc2ccc3ncc(-c4cccc(C(F)(F)F)c4)n3n2)CC1", "observed": "enzyme activity", "mode": "inhibitor", "tested at": "1 µM", "endpoint": "remaining activity", "result": "114%"}
